# pIC50: −log10 of the molar value. Active and inactive are the calls of the source. The rule behind the calls is not given here.
# Columns and labels:
# HCT-116 [1] = test: Antitumor activity against human HCT116 cells harboring KRAS G13D mutant xenografted in NSG mouse assessed as tumor growth inhibition by measuring reduction in tumor volume at 100 mg/kg, ip administered daily for 12 days and measured post-last dose relative to control; assay type: functional; details: HCT-116, ip, 288 h, read-out: TGI
# Summary of the method: (§1)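 NSG mice, female and male, about 4–8 weeks old, were implanted with 1 × 10⁶ HCT116 cells on both sides of the abdomen. Tumours grew 3–5 days until visible. Compound was given ip daily for 12 days in vehicle containing 10% DMSO and 10% Kolliphor EL (dosing solution 10 mg/mL); control mice received vehicle. Tumour volume was measured daily; tumours were excised and weighed on the last day. Unpaired two-tailed t-test.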
# [2] = biological target: T1, NAD-dependent protein deacetylase sirtuin-2 (Homo sapiens) (UniProt Q8IXJ6); test: Inhibition of SIRT2 in human HCT116 cells assessed as increase in alpha-tubulin acetylation at 50 uM incubated for 6 hrs by DAPI staining-based laser scanning confocal microscopic analysis; assay type: cell-based
# T1 sequence (whole entry): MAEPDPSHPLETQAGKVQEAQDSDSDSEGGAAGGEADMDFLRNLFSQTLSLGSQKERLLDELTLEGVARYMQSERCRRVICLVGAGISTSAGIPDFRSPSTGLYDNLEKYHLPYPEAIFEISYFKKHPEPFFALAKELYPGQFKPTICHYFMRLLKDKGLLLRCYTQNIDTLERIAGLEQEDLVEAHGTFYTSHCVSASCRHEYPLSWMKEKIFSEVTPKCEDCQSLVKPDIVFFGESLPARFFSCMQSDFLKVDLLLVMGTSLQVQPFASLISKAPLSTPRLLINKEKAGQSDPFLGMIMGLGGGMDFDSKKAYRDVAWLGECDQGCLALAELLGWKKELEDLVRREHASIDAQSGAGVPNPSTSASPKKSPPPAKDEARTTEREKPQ
# Summary of the method: (§2)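 HCT116 cells were seeded at 400 000 on poly-D-lysine-coated glass-bottom dishes and grown 24 h. Cells were treated with DMSO or inhibitor for 6 h at 37 °C, fixed in ice-cold methanol, and blocked in TBS/0.1% Triton X-100/5% BSA. They were stained with anti-acetyl α-tubulin (1:100, overnight, 4 °C), then Cy3 anti-mouse, and mounted with DAPI. Imaging was by confocal microscopy.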
# HCT-116 [3] = test: Antitumor activity against human HCT116 cells harboring KRAS G13D mutant xenografted in NSG mouse assessed as tumor growth inhibition by measuring reduction in tumor volume at 25 mg/kg, ip administered daily for 12 days and measured daily during compound dosing; assay type: functional, organism-based; summary of the method: as §1
# BXPC-3 = test: Growth inhibition of human BxPC3 cells after 72 hrs by CellTiter-Blue assay; assay type: functional; details: BXPC-3, 72 h
# HCT-116 [4] = test: Inhibition of anchorage-independent cell growth in human HCT116 cells assessed as reduction in colony formation at >=10 uM incubated for 5 days followed by compound re-addition and measured after 9 to 11 days by nitro blue tetrazolium chloride-based soft agar colony formation assay relative to control; assay type: functional
# Summary of the method: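 HCT116 cells were mixed at 500 cells/mL into 0.3% agar growth layer over a 0.6% agar base layer (McCoy's medium, 10% calf serum). Both layers held inhibitor at 2.5–50 μM final. Wells were run in triplicate at 37 °C. Inhibitor-containing growth layer was added again at day 5. At 9–11 days, nitro blue tetrazolium was added overnight and colonies were imaged and counted.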
# [5] = biological target: T1, NAD-dependent protein deacetylase sirtuin-2 (Homo sapiens); test: Inhibition of SIRT2 in human HCT116 cells assessed as increase in alpha-tubulin acetylation at 25 uM incubated for 6 hrs by DAPI staining-based laser scanning confocal microscopic analysis; assay type: cell-based; summary of the method: as §2
# HCT-116 [6] = test: Antitumor activity against human HCT116 cells harboring KRAS G13D mutant xenografted in NSG mouse assessed as tumor growth inhibition by measuring reduction in tumor weight at 25 mg/kg, ip administered daily for 12 days and measured post-last dose; assay type: functional, organism-based; summary of the method: as §1
# CCD-841CoN = test: Growth inhibition of human CCD-841-CoN cells after 72 hrs by CellTiter-Blue assay; assay type: cell-based
# Summary of the method: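 3000 cells/well seeded, 20 h at 37 °C. Inhibitor added at final 1–100 μM, then 72 h at 37 °C. Viability read by CellTiter-Blue after 4 h at 37 °C, fluorescence 560 nm excitation/590 nm emission. GI50 derived.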
# SW948 = test: Potency index, ratio of TM GI50 to compound GI50 for growth inhibition of human SW948 cells; assay type: functional
# A549 = test: Potency index, ratio of TM GI50 to compound GI50 for growth inhibition of human A549 cells; assay type: functional
# [7] = biological target: T2, NAD-dependent protein deacetylase sirtuin-3, mitochondrial (Homo sapiens, UniProt Q9NTG7); test: Inhibition of human SIRT3 assessed as reduction in deacetylase activity using acetylated H3K9 as substrate preincubated for 15 mins followed by substrate addition and measured after 15 mins by UV-HPLC analysis
# T2 sequence (Q9NTG7 whole entry): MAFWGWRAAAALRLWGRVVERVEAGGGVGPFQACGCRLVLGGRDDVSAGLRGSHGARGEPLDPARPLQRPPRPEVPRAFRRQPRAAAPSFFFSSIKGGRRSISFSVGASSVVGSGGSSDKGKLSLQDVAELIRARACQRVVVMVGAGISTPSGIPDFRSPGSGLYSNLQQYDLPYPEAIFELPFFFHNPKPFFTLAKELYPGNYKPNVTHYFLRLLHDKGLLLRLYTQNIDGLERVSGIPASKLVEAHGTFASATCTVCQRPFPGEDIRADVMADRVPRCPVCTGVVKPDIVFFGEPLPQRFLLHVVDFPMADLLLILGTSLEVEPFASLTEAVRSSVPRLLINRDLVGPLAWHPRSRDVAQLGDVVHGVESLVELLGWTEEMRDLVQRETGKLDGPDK
# MCF7 = test: Potency index, ratio of TM GI50 to compound GI50 for growth inhibition of human MCF7 cells; assay type: functional
# MDA-MB-231 = test: Potency index, ratio of TM GI50 to compound GI50 for growth inhibition of human MDA-MB-231 cells; assay type: functional
# HCT-116 [8] = test: Potency index, ratio of TM GI50 to compound GI50 for growth inhibition of human HCT116 cells; assay type: functional
inhibition [2],GI50 (BXPC-3),inhibition [5],pIC50 [7],Compound,inhibition in vivo at 100 mg/kg (HCT-116 [1]),TGI (HCT-116 [3]),growth inhibition (GI) (HCT-116 [4]),TGI (HCT-116 [6]),GI50 (CCD-841CoN),RatioGI50 (SW948),RatioGI50 (A549),RatioGI50 (MCF7),RatioGI50 (MDA-MB-231),RatioGI50 (HCT-116 [8])
Active,72.4 µM,Active,,CCCCCCCCNC(=S)NCCCC[C@H](NC(=O)OCc1ccccc1)C(=O)Nc1ccccc1,80%,inactive,100%,inactive,,,,,,
Active,24.3 µM,Active,< 3.70,CCCCCCCCCCNC(=S)NCCCC[C@H](NC(=O)OCc1ccccc1)C(=O)Nc1ccccc1,37%,,100%,,47.4 µM,2,2,2,2,2

# Source: ChEMBL document CHEMBL4433206, “Novel Lysine-Based Thioureas as Mechanism-Based Inhibitors of Sirtuin 2 (SIRT2) with Anticancer Activity in a Colorectal Cancer Murine Model” (J Med Chem, 2019)
